# Test results as given in ChEMBL document CHEMBL3525938, “Whole-body physiologically based pharmacokinetic model for nutlin-3a in mice after intravenous and oral administration” (Drug Metab Dispos, 2011).
# Tests used:
# [1] = Drug uptake in C57BL/6 mouse adrenal gland at 10 mg/kg, iv as single dose measured at 24 hrs; format: ADME, organism-based; design: dose 10 mg/kg, route intravenous; conditions: in vivo
# [2] = system: Lung; test: Drug uptake in C57BL/6 mouse lung at 10 mg/kg, iv as single dose measured at 24 hrs; format: ADME, organism-based; design: dose 10 mg/kg, route intravenous; conditions: in vivo
# [3] = system: Muscle tissue; test: Drug uptake in C57BL/6 mouse muscle at 10 mg/kg, iv as single dose measured at 24 hrs; format: ADME, organism-based; design: dose 10 mg/kg, route intravenous; conditions: in vivo
# [4] = Drug uptake in C57BL/6 mouse retina at 10 mg/kg, iv as single dose measured at 24 hrs; format: ADME, organism-based; design: dose 10 mg/kg, route intravenous; conditions: in vivo
# How it was run: (§1)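 Adult C57BL/6 mice received a single bolus of 10 mg/kg by tail-vein iv injection or 100 or 200 mg/kg by oral gavage, with n = 5 per group and vehicle controls. Samples were taken at 0.5–48 h. Blood came by cardiac puncture under isoflurane, and tissues were dissected at the same time and frozen at −80°C. Tissues were homogenized in 5 mM ammonium formate, pH 7, and assayed by LC-ESI-MS/MS against matrix-matched standards.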
# [5] = system: Brain; test: Drug uptake in C57BL/6 mouse brain at 10 mg/kg, iv as single dose measured at 24 hrs; format: ADME, organism-based; design: dose 10 mg/kg, route intravenous; conditions: in vivo; how it was run: as §1
# [6] = system: Bone marrow; test: Drug uptake in C57BL/6 mouse bone marrow at 10 mg/kg, iv as single dose measured at 24 hrs; format: ADME, organism-based; design: dose 10 mg/kg, route intravenous; conditions: in vivo; how it was run: as §1
# [7] = Drug uptake in C57BL/6 mouse vitreous humor at 10 mg/kg, iv as single dose measured at 24 hrs; format: ADME, organism-based; design: dose 10 mg/kg, route intravenous; conditions: in vivo; how it was run: as §1
# [8] = Drug uptake in C57BL/6 mouse adipose tissue at 10 mg/kg, iv as single dose measured at 24 hrs; format: ADME, organism-based; design: dose 10 mg/kg, route intravenous; conditions: in vivo
# [9] = Ratio of drug level in blood to plasma in C57BL/6 mouse after 30 mins; format: ADME; conditions: blood and plasma
# How it was run: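 Pooled heparinized whole blood from male C57BL/6 mice was spiked at 0.1, 1, 10 and 100 μM final, in triplicate, and incubated at 37°C for 30 min with mixing every 5 min. Whole blood was sampled, and plasma was obtained by centrifugation. Both were measured by LC-MS/MS, and the ratio was calculated from the whole-blood and plasma concentrations.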
# [10] = Fraction unbound in C57BL/6 mouse plasma at 0.1 uM up to 24 hrs by equilibrium dialysis method; format: ADME, cell-free
# How it was run: (§2)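 Equilibrium dialysis used male C57BL/6 plasma spiked with the drug against PBS across a 5-kDa membrane. The plate was rotated at 37°C under humidified 5% CO2 for 24 h, in triplicate. The plasma side was taken as bound and the PBS side as free, both measured by LC-MS/MS. Fraction unbound was calculated relative to total plasma concentration.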
# [11] = Fraction unbound in C57BL/6 mouse plasma at 300 uM up to 24 hrs by equilibrium dialysis method; format: ADME, cell-free; how it was run: as §2
# [12] = Cytotoxicity against doxorubicin-resistant human UKF-NB-3 cells after 96 hrs by MTT assay; format: functional, cell-based; conditions: UKF-NB-3, 96 h
# [13] = system: Intestine; test: Drug uptake in C57BL/6 mouse intestine at 50 to 200 mg/kg, po as single dose measured at 2 hrs; format: ADME, organism-based; design: dose 50-200 mg/kg, route oral; conditions: in vivo
# [14] = system: Liver; test: Drug uptake in C57BL/6 mouse liver at 50 to 200 mg/kg, po as single dose measured at 2 hrs; format: ADME, organism-based; design: dose 50-200 mg/kg, route oral; conditions: in vivo; how it was run: as §1
# [15] = system: Spleen; test: Drug uptake in C57BL/6 mouse spleen at 50 to 200 mg/kg, po as single dose measured at 2 hrs; format: ADME, organism-based; design: dose 50-200 mg/kg, route oral; conditions: in vivo; how it was run: as §1
# [16] = system: Plasma; test: Drug uptake in C57BL/6 mouse plasma at 50 to 200 mg/kg, po as single dose measured at 2 hrs; format: ADME, organism-based; design: dose 50-200 mg/kg, route oral; conditions: in vivo
# How it was run: (§3)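 Plasma came from two studies in C57BL/6 mice. Study 1: single iv dose of 10 mg/kg or oral dose of 100 or 200 mg/kg, n = 5, blood by cardiac puncture at 0.5–48 h. Study 2 (males): iv 10 or 20 mg/kg, oral 50 or 100 mg/kg, serial plasma to 24 h (iv) or 16 h (oral). Plasma was separated at 12,000g for 5 min at 4°C and measured by LC-ESI-MS/MS.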
# [17] = Drug uptake in C57BL/6 mouse adipose tissue at 50 to 200 mg/kg, po as single dose measured at 2 hrs; format: ADME, organism-based; design: dose 50-200 mg/kg, route oral; conditions: in vivo
# [18] = Drug uptake in C57BL/6 mouse adrenal gland at 50 to 200 mg/kg, po as single dose measured at 2 hrs; format: ADME, organism-based; design: dose 50-200 mg/kg, route oral; conditions: in vivo
# [19] = system: Lung; test: Drug uptake in C57BL/6 mouse lung at 50 to 200 mg/kg, po as single dose measured at 2 hrs; format: ADME, organism-based; design: dose 50-200 mg/kg, route oral; conditions: in vivo
# [20] = system: Muscle tissue; test: Drug uptake in C57BL/6 mouse muscle at 50 to 200 mg/kg, po as single dose measured at 2 hrs; format: ADME, organism-based; design: dose 50-200 mg/kg, route oral; conditions: in vivo
# [21] = Drug uptake in C57BL/6 mouse retina at 50 to 200 mg/kg, po as single dose measured at 2 hrs; format: ADME, organism-based; design: dose 50-200 mg/kg, route oral; conditions: in vivo
# [22] = system: Brain; test: Drug uptake in C57BL/6 mouse brain at 50 to 200 mg/kg, po as single dose measured at 2 hrs; format: ADME, organism-based; design: dose 50-200 mg/kg, route oral; conditions: in vivo; how it was run: as §1
# [23] = system: Bone marrow; test: Drug uptake in C57BL/6 mouse bone marrow at 50 to 200 mg/kg, po as single dose measured at 2 hrs; format: ADME, organism-based; design: dose 50-200 mg/kg, route oral; conditions: in vivo; how it was run: as §1
# [24] = Drug uptake in C57BL/6 mouse vitreous humor at 50 to 200 mg/kg, po as single dose measured at 2 hrs; format: ADME, organism-based; design: dose 50-200 mg/kg, route oral; conditions: in vivo
# [25] = system: Intestine; test: Drug uptake in C57BL/6 mouse intestine at 10 mg/kg, iv as single dose measured at 24 hrs; format: ADME, organism-based; design: dose 10 mg/kg, route intravenous; conditions: in vivo
# [26] = system: Liver; test: Drug uptake in C57BL/6 mouse liver at 10 mg/kg, iv as single dose measured at 24 hrs; format: ADME, organism-based; design: dose 10 mg/kg, route intravenous; conditions: in vivo; how it was run: as §1
# [27] = system: Spleen; test: Drug uptake in C57BL/6 mouse spleen at 10 mg/kg, iv as single dose measured at 24 hrs; format: ADME, organism-based; design: dose 10 mg/kg, route intravenous; conditions: in vivo; how it was run: as §1
# [28] = system: Plasma; test: Drug uptake in C57BL/6 mouse plasma at 10 mg/kg, iv as single dose measured at 24 hrs; format: ADME, organism-based; design: dose 10 mg/kg, route intravenous; conditions: in vivo; how it was run: as §3
structure (smiles),measurement,setting,value
COc1ccc(C2=N[C@@H](c3ccc(Cl)cc3)[C@@H](c3ccc(Cl)cc3)N2C(=O)N2CCNC(=O)C2)c(OC(C)C)c1 [NUTLIN-3],Drug uptake,[1],Not Active
same,Drug uptake,[2],Not Active
same,Drug uptake,[3],Not Active
same,Drug uptake,[4],Not Active
same,Drug uptake,[5],Not Active
same,Drug uptake,[6],Not Active
same,Drug uptake,[7],Not Active
same,Drug uptake,[8],Not Active
same,blood plasma ratio at 0.5 h,[9],0.7
same,"fraction unbound at 24 h, 0.1 µM",[10],0.007
same,"fraction unbound at 24 h, 300 µM",[11],0.118
same,IC50,[12],5.56 µM
same,Drug uptake,[13],Active
same,Drug uptake,[14],Active
same,Drug uptake,[15],Active
same,Drug uptake,[16],Active
same,Drug uptake,[17],Active
same,Drug uptake,[18],Active
same,Drug uptake,[19],Active
same,Drug uptake,[20],Active
same,Drug uptake,[21],Active
same,Drug uptake,[22],Not Active
same,Drug uptake,[23],Not Active
same,Drug uptake,[24],Not Active
same,Drug uptake,[25],Not Active
same,Drug uptake,[26],Not Active
same,Drug uptake,[27],Not Active
same,Drug uptake,[28],Not Active
